Laboratory results from ChEMBL document CHEMBL2434899, “Peripherally selective diphenyl purine antagonist of the CB1 receptor” (J Med Chem, 2013).
The source made the active and inactive calls.

Legend:
[1] = biological target: T1, Cannabinoid receptor 1 (Homo sapiens, UniProt P21554); assay: Displacement of [3H]CP55940 from human CB1 receptor expressed in CHO-K1 cells; format: cell-based
[2] = biological target: Cannabinoid receptor 2 (Homo sapiens, UniProt P34972); assay: Displacement of [3H]CP55940 from CB2 receptor (unknown origin) expressed in CHO-K1 cells; format: cell-based
[3] = biological target: T1, Cannabinoid receptor 1; assay: Antagonist activity at human CB1 receptor expressed in CHO-K1 cells by intracellular Ca2+ mobilization assay in presence of CP55940; format: functional, cell-based
In short: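 CHO-K1 cells co-expressing human CB1 and Gαq16; intracellular calcium flux read with fluorescent dye on a 96-well plate reader. Rightward shift of the CP55940 concentration-response curve gives Ke = [ligand]/(DR−1), DR being the CP55940 EC50 ratio with versus without test agent. Averages of 3–6 measurements.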

[4] = species on record: Homo sapiens; assay: Selectivity ratio of Ki for CB2 receptor (unknown origin) to Ki for human CB1 receptor
[5] = tested on: Mus musculus; assay: Antagonist activity at CB1 receptor in ICR mouse assessed as latency period at 10 mg/kg, po after 30 mins by warm water tail withdrawal assay; format: functional, organism-based; set-up: dose 10 mg/kg
In short: (§1)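 ICR mice had baseline tail-withdrawal latency measured in a 55 °C water bath, then received oral vehicle or 10 mg/kg by gavage, followed 30 min later by i.v. vehicle or 30 mg/kg Δ9-THC. Latency was retested 20 min post-injection with a 10 s cutoff, expressed as %MPE = [(test−control)/(10−control)]×100. 5–6 mice per group; factorial ANOVA with Tukey post hoc.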

[6] = Plasma concentration in Sprague-Dawley rat at 10 mg/kg, po after 24 hrs by LC-MS analysis; format: ADME, organism-based; set-up: dose 10 mg/kg, route oral
In short: (§2)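 Male Sprague Dawley rats, 9 weeks old, given 10 mg/kg orally by gavage in corn oil; 3 rats per time point. Un-perfused brain and plasma taken at 1, 2, 4, 8 and 24 h. Plasma, or brain homogenized in ethanol:water, was precipitated with acetonitrile, centrifuged 9000 g for 5 min and analysed by LC-MS/MS (MRM, C18 column).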

[7] = tested on: Nucleic Acid; assay: Ratio of drug uptake from brain to plasma in Sprague-Dawley rat at 10 mg/kg, po after 1 hr by LC-MS analysis; format: ADME, organism-based; set-up: dose 10 mg/kg, route oral; in short: as §2
[8] = tested on: Nucleic Acid; assay: Ratio of drug uptake from brain to plasma in Sprague-Dawley rat at 10 mg/kg, po after 2 hrs by LC-MS analysis; format: ADME, organism-based; set-up: dose 10 mg/kg, route oral; in short: as §2
[9] = Plasma concentration in Sprague-Dawley rat at 10 mg/kg, po after 8 hrs by LC-MS analysis; format: ADME, organism-based; set-up: dose 10 mg/kg, route oral; in short: as §2
[10] = Drug uptake in brain of Sprague-Dawley rat at 10 mg/kg, po after 1 hr by LC-MS analysis; format: ADME, organism-based; set-up: dose 10 mg/kg, route oral; details: read-out: Drug uptake; in short: as §2
[11] = tested on: Nucleic Acid; assay: Ratio of drug uptake from brain to plasma in Sprague-Dawley rat at 10 mg/kg, po after 8 hrs by LC-MS analysis; format: ADME, organism-based; set-up: dose 10 mg/kg, route oral; in short: as §2
[12] = tested on: Mus musculus; assay: Antagonist activity at CB1 receptor in ICR mouse assessed as rectal temperature at 10 mg/kg, po after 30 mins relative to control; format: functional, organism-based; set-up: dose 10 mg/kg
In short: (§3)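 Adult ICR mice given vehicle or 10 mg/kg oral gavage, then vehicle or 30 mg/kg Δ9-THC i.v. by tail vein 30 min later. Rectal temperature was taken before injection and at 30 min after it, reported as change (°C). At 40 min, time motionless on an elevated ring over 5 min was recorded as % immobility. 5–6 mice per group; factorial ANOVA with Tukey post hoc.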

[13] = Drug uptake in brain of Sprague-Dawley rat at 10 mg/kg, po after 2 hrs by LC-MS analysis; format: ADME, organism-based; set-up: dose 10 mg/kg, route oral; details: read-out: Drug uptake; in short: as §2
[14] = Drug uptake in brain of Sprague-Dawley rat at 10 mg/kg, po after 8 hrs by LC-MS analysis; format: ADME, organism-based; set-up: dose 10 mg/kg, route oral; details: read-out: Drug uptake; in short: as §2
[15] = tested on: Mus musculus; assay: Reversal of delta9-THC-mediated suppression of hypothermia in ICR mouse assessed as rectal temperature at 10 mg/kg, po administered 30 mins prior to delta9-THC challenge measured after 30 mins relative to control; format: functional, organism-based; set-up: dose 10 mg/kg; in short: as §3
[16] = tested on: Mus musculus; assay: Reversal of delta9-THC-mediated suppression of spontaneous activity in ICR mouse at 10 mg/kg, po administered 30 mins prior to delta9-THC challenge measured after 5 mins; format: functional, organism-based; set-up: dose 10 mg/kg
In short: (§4)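 ICR mice were gavaged with vehicle or 10 mg/kg, then injected i.v. in the tail vein 30 min later with vehicle or 30 mg/kg Δ9-THC. After 5 min each mouse was placed in an activity chamber for 10 min; horizontal movement was counted as total infrared photobeam interruptions. 5–6 mice per group; factorial ANOVA with Tukey post hoc.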

[17] = tested on: Nucleic Acid; assay: Ratio of drug uptake from brain to plasma in Sprague-Dawley rat at 10 mg/kg, po after 4 hrs by LC-MS analysis; format: ADME, organism-based; set-up: dose 10 mg/kg, route oral; in short: as §2
[18] = Plasma concentration in Sprague-Dawley rat at 10 mg/kg, po after 2 hrs by LC-MS analysis; format: ADME, organism-based; set-up: dose 10 mg/kg, route oral; in short: as §2
[19] = Plasma concentration in Sprague-Dawley rat at 10 mg/kg, po after 4 hrs by LC-MS analysis; format: ADME, organism-based; set-up: dose 10 mg/kg, route oral; in short: as §2
[20] = tested on: Mus musculus; assay: Antagonist activity at CB1 receptor in ICR mouse assessed as catelepsy at 10 mg/kg, po after 30 mins; format: functional, organism-based; set-up: dose 10 mg/kg; in short: as §3
[21] = Drug uptake in brain of Sprague-Dawley rat at 10 mg/kg, po after 4 hrs by LC-MS analysis; format: ADME, organism-based; set-up: dose 10 mg/kg, route oral; details: read-out: Drug uptake; in short: as §2
[22] = tested on: Mus musculus; assay: Antagonist activity at CB1 receptor in ICR mouse assessed as suppression of spontaneous activity at 10 mg/kg, po after 30 mins; format: functional, organism-based; set-up: dose 10 mg/kg; in short: as §4
[23] = tested on: Nucleic Acid; assay: Ratio of drug uptake from brain to plasma in Sprague-Dawley rat at 10 mg/kg, po after 24 hrs by LC-MS analysis; format: ADME, organism-based; set-up: dose 10 mg/kg, route oral; in short: as §2
[24] = tested on: Mus musculus; assay: Reversal of delta9-THC-mediated suppression of catelepsy in ICR mouse at 10 mg/kg, po administered 30 mins prior to delta9-THC challenge measured after 40 mins; format: functional, organism-based; set-up: dose 10 mg/kg; in short: as §3
[25] = tested on: Mus musculus; assay: Reversal of delta9-THC-mediated suppression of antinociceptive activity in ICR mouse assessed as latency period at 10 mg/kg, po administered 30 mins prior to delta9-THC challenge measured after 20 mins by warm water tail withdrawal assay; format: functional, organism-based; set-up: dose 10 mg/kg; in short: as §1
[26] = Drug uptake in brain of Sprague-Dawley rat at 10 mg/kg, po after 24 hrs by LC-MS analysis; format: ADME, organism-based; set-up: dose 10 mg/kg, route oral; details: read-out: Drug uptake; in short: as §2
[27] = Plasma concentration in Sprague-Dawley rat at 10 mg/kg, po after 1 hr by LC-MS analysis; format: ADME, organism-based; set-up: dose 10 mg/kg, route oral; in short: as §2

T1 sequence (P21554 whole entry): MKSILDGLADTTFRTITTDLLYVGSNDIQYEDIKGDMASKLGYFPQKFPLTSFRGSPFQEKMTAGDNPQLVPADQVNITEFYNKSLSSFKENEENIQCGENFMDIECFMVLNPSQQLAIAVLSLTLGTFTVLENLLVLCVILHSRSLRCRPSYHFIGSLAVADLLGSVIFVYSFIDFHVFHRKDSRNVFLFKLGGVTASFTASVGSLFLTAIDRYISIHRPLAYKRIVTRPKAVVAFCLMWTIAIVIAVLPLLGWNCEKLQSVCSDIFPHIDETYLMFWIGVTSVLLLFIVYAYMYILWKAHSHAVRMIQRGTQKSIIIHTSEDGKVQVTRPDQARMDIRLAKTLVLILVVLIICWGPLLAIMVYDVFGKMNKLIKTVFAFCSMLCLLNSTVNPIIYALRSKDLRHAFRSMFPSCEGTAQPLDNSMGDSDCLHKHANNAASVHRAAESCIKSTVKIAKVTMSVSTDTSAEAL
Sequence of Cannabinoid receptor 2 (P34972 whole entry): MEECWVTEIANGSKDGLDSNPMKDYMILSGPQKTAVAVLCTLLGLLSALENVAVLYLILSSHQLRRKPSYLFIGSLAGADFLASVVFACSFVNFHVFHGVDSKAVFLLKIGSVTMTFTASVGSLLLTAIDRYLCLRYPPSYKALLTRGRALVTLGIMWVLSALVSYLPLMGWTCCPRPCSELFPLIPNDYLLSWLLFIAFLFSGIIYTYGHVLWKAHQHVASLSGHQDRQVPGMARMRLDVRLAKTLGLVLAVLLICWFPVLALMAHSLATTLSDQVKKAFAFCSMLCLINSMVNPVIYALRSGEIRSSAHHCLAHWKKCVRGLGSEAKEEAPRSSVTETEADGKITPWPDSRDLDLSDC

## O=C(NC1CCN(c2ncnc3c2nc(-c2ccccc2Cl)n3-c2ccc(Cl)cc2)CC1)Oc1ccccc1
[1]
  Ki: 2.55 nM
[2]
  Ki: 10600 nM

## CC(C)CC(=O)NC1CCN(c2ncnc3c2nc(-c2ccccc2Cl)n3-c2ccc(Cl)cc2)CC1
[1]
  Ki: 4.01 nM
[3]
  Ke: 5.4 nM
[4]
  Ratio Ki: 22
[2]
  Ki: 89.5 nM

## CC(C)CCC(=O)NC1CCN(c2ncnc3c2nc(-c2ccccc2Cl)n3-c2ccc(Cl)cc2)CC1
[1]
  Ki: 2.67 nM
[3]
  Ke: 7.4 nM
[4]
  Ratio Ki: 81
[2]
  Ki: 215 nM

## CCCCC(=O)NC1CCN(c2ncnc3c2nc(-c2ccccc2Cl)n3-c2ccc(Cl)cc2)CC1
[5]
  Activity: inactive
[6]
  concentration at 24 h: 438 ng/mL
[7]
  BPR: 0.03
[8]
  BPR: 0.04
[9]
  concentration at 8 h: 1960 ng/mL
[10]
  concentration at 1 h: 24.3 ng/mL
[11]
  BPR: 0.03
[12]
  Activity: inactive
[13]
  concentration at 2 h: 71.5 ng/mL
[14]
  concentration at 8 h: 62.5 ng/mL
[15]
  Activity: inactive
[16]
  Activity: inactive
[1]
  Ki: 19.5 nM
[17]
  BPR: 0.07
[18]
  concentration at 2 h: 1750 ng/mL
[19]
  concentration at 4 h: 1560 ng/mL
[20]
  Activity: inactive
[3]
  Ke: 4.9 nM
[21]
  concentration at 4 h: 103 ng/mL
[22]
  Activity: inactive
[23]
  BPR: 0.01
[24]
  Activity: inactive
[25]
  Activity: inactive
[26]
  concentration at 24 h: 5.35 ng/mL
[4]
  Ratio Ki: 54
[2]
  Ki: 1050 nM
[27]
  concentration at 1 h: 730 ng/mL

## COC(=O)NC1CCN(c2ncnc3c2nc(-c2ccccc2Cl)n3-c2ccc(Cl)cc2)CC1
[3]
  Ke: 17 nM

## O=C(NC1CCN(c2ncnc3c2nc(-c2ccccc2Cl)n3-c2ccc(Cl)cc2)CC1)C1CCCCC1
[1]
  Ki: 3.35 nM
[3]
  Ke: 3.3 nM
[4]
  Ratio Ki: 249
[2]
  Ki: 835 nM

## NS(=O)(=O)NC1CCN(c2ncnc3c2nc(-c2ccccc2Cl)n3-c2ccc(Cl)cc2)CC1
[3]
  Ke: 2770 nM

## O=C(CC1CCCCC1)NC1CCN(c2ncnc3c2nc(-c2ccccc2Cl)n3-c2ccc(Cl)cc2)CC1
[1]
  Ki: 1.93 nM
[3]
  Ke: 2.1 nM
[2]
  Ki: 2360 nM

## CCOC(=O)NC1CCN(c2ncnc3c2nc(-c2ccccc2Cl)n3-c2ccc(Cl)cc2)CC1
[1]
  Ki: 3.57 nM
[3]
  Ke: 2.3 nM
[4]
  Ratio Ki: 119
[2]
  Ki: 426 nM

## O=C(CCN1CCCCC1)NC1CCN(c2ncnc3c2nc(-c2ccccc2Cl)n3-c2ccc(Cl)cc2)CC1
[3]
  Ke: 789 nM

## O=C(CC1CCCC1)NC1CCN(c2ncnc3c2nc(-c2ccccc2Cl)n3-c2ccc(Cl)cc2)CC1
[1]
  Ki: 2.02 nM
[3]
  Ke: 2.9 nM
[4]
  Ratio Ki: 282
[2]
  Ki: 569 nM

## O=S(=O)(NC1CCN(c2ncnc3c2nc(-c2ccccc2Cl)n3-c2ccc(Cl)cc2)CC1)C(F)(F)F
[1]
  Ki: 6.1 nM
[3]
  Ke: 1.05 nM
[4]
  Ratio Ki: 738
[2]
  Ki: 4500 nM

## CN(C)CC(=O)NC1CCN(c2ncnc3c2nc(-c2ccccc2Cl)n3-c2ccc(Cl)cc2)CC1
[3]
  Ke: 140 nM

## O=C(NC1CCN(c2ncnc3c2nc(-c2ccccc2Cl)n3-c2ccc(Cl)cc2)CC1)C1CCCC1
[1]
  Ki: 1.54 nM
[3]
  Ke: 0.89 nM
[4]
  Ratio Ki: 39
[2]
  Ki: 60.2 nM
